Source: ChEMBL document CHEMBL4257448, “Deciphering the origins of molecular toxicity of combretastatin A4 and its glycoconjugates: interactions with major drug transporters and their safety profiles in vitro and in vivo” (Medchemcomm, 2017)
In brackets after ≈: the same amount, converted by molar mass.

What was measured:
[1] = Cytotoxicity against HEK293FT cells expressing GLUT1 assessed as reduction in cell viability up to 20 uM; format: cell-based; details: human
[2] = Cytotoxicity against HEK293FT cells assessed as reduction in cell viability up to 20 uM; format: cell-based; details: human
[3] = Ratio of CA4 aqueous solubility to test compound aqueous solubility; format: physicochemical; details: buffer
HT-29 [4] = experiment: […] for human HT-29 cells assessed as reduction in cell viability after 72 hrs by MTT assay; format: functional
In short: (§1)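 HT29 cells were cultured in RPMI-1640 with glutamine and 10% FBS, seeded at 2000–7500 cells/well, and exposed for 72 h to drug in DMSO (final DMSO <0.1%). MTT was added at 0.83 mg mL−1 final and incubated overnight, then cells were lysed in SDS/HCl and read at 570 nm. Survival was expressed as percent of drug-free control; five replicate wells.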

[5] = Aqueous solubility of the compound after 1 hrs by HPLC-UV method; format: physicochemical; details: deionized water
In short: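 Shaken in tubes at 25 °C for 1 h, protected from light, then filtered through 0.2 μm filters; filtrate diluted in deionized water and quantified by reversed-phase HPLC-UV (C18 column, room temperature, methanol/water 70:30 v/v, 1.0 mL min−1).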

Mus musculus = experiment: Ratio of compound MTD to CA4 MTD in ip dosed DBA/2 mouse assessed as reduction in 15% body weight administered as daily dose for 3 days; format: ADME, organism-based; details: in vivo, 72 h
HT-29 [6] = experiment: Cytotoxicity against human HT-29 cells assessed as reduction in cell viability after 72 hrs by MTT assay; format: functional, cell-based; details: HT-29, 72 h; in short: as §1
[7] = Toxicity in ip dosed DBA/2 mouse assessed as reduction in 15% body weight administered as daily dose for 3 days; format: organism-based; details: in vivo
In short: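 Adult male DBA/2 mice were dosed i.p. at 10 mL kg−1, with 5 per group. Controls (n = 8) received saline. MTD was the dose allowing 15% median body-weight loss with no toxic deaths or marked change in general signs within 3 days.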

Compound	Activity [1]	Activity [2]	Ratio [3]	Ratio IC50 (HT-29 [4])	solubility at 1 h [5]	Ratio (Mus musculus)	IC50 (HT-29 [6])	MTD at 72 h [7]
COc1ccc(/C=C\c2cc(OC)c(OC)c(OC)c2)cc1O[C@@H]1O[C@H](CO)[C@H](O)[C@H](O)[C@H]1O	Toxic	Toxic	853	54.61	2560 µg/mL (≈ 5.35 mM)	34	39.3 µM	550 mg/kg
COc1ccc(/C=C\c2cc(OC)c(OC)c(OC)c2)cc1O[C@H]1O[C@H](CO)[C@@H](O)[C@H](O)[C@@H]1O	Toxic	Toxic	1963	15.89	5890 µg/mL (≈ 12.3 mM)	16	11.4 µM	400 mg/kg
